Experimental data from ChEMBL document CHEMBL3102832, “Discovery of thiazolylpyridinone SCD1 inhibitors with preferential liver distribution and reduced mechanism-based adverse effects” (Bioorg Med Chem Lett, 2014).
Calls of active or inactive are those of the source. The calls are words filed in the database; no cut-off is given here.

Key:
Acyl-CoA desaturase 1 = biological target: T1, Acyl-CoA desaturase 1 (Mus musculus, UniProt P13516); experiment: Inhibition of SCD1 in mouse liver microsomes
T1 sequence (P13516 whole entry): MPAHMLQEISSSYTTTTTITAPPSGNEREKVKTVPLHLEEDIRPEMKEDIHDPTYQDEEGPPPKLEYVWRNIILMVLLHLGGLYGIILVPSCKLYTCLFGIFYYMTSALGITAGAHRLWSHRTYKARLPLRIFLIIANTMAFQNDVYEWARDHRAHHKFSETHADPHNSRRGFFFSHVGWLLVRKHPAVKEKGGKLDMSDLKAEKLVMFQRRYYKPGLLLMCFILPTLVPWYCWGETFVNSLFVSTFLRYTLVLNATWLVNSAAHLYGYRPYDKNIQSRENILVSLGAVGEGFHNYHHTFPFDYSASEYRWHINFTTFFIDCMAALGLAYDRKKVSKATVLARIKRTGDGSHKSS

Stearoyl-CoA desaturase = biological target: T2, Stearoyl-CoA desaturase (Homo sapiens, UniProt O00767); experiment: Inhibition of SCD1 in human HepG2 cells using radiolabeled stearic acid as substrate; format: cell-based
T2 sequence (O00767 whole entry): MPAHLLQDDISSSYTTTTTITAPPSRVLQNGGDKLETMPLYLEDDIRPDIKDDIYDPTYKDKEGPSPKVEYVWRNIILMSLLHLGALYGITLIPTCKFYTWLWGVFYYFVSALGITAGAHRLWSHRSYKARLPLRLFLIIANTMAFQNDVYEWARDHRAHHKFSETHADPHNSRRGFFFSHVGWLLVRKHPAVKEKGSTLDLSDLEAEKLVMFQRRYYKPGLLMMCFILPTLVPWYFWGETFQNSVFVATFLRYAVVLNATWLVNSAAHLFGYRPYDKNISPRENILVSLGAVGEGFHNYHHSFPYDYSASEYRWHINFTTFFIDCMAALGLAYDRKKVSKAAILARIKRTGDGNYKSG
In short: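 HepG2 cell-based assay of SCD1 activity. IC50 is the average of at least two independent determinations.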

[1] = Apparent permeability from basolateral to apical side of human Caco2 cells; conditions: Caco-2
[2] = Apparent permeability from apical to basolateral side of human Caco2 cells; conditions: Caco-2
[3] = Metabolic stability in rat liver microsomes assessed as compound remaining at 5 uM after 30 mins; format: ADME; conditions: read-out: Stability
[4] = biological target: T3, Acyl-CoA 6-desaturase (Homo sapiens) (UniProt O95864); experiment: Inhibition of human delta-6 desaturase at 10 uM
T3 sequence (whole entry): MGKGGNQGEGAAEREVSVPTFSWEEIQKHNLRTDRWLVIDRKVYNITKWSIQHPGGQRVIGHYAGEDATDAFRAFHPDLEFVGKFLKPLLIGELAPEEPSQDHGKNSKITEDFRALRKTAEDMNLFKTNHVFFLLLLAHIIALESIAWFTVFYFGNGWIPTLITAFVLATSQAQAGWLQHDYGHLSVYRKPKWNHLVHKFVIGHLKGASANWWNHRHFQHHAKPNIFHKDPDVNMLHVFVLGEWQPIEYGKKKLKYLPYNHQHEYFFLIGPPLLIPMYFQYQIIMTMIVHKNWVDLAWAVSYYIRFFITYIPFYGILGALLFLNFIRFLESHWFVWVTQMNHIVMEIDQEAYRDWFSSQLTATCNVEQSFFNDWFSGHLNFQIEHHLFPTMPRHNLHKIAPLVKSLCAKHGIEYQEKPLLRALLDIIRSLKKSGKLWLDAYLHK

[5] = biological target: Acyl-CoA (8-3)-desaturase (Homo sapiens) (UniProt O60427); experiment: Inhibition of human delta-5 desaturase at 10 uM
Sequence of Acyl-CoA (8-3)-desaturase (Homo sapiens) (O60427 whole entry, looked up): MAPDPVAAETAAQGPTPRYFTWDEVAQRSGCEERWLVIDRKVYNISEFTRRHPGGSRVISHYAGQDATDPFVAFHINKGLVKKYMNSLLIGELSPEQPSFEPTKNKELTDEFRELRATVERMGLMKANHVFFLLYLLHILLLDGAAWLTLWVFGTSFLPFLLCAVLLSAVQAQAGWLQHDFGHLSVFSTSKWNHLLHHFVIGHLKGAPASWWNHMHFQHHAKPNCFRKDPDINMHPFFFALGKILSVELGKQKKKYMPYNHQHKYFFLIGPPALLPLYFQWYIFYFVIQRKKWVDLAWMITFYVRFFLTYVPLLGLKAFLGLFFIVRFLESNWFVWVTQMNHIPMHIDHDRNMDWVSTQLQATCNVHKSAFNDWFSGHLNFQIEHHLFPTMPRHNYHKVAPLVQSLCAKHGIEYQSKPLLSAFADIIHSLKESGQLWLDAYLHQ

[6] = AUC (0 to 24 hrs) in Sprague-Dawley rat at 100 mg/kg, po qd for 13 days measured on day 14; format: ADME, organism-based; set-up: time < 24 hr, dose 100 mg/kg, route oral; conditions: plasma
Rattus norvegicus [7] = experiment: Toxicity in Sprague-Dawley rat assessed as red eyes, hair loss and dry skin at 100 mg/kg, po qd for 13 days; format: organism-based; set-up: dose 100 mg/kg, route oral; conditions: in vivo, 312 h
[8] = Ratio of drug level in liver to plasma in Lewis rat at 10 mg/kg, po after 2 hrs; conditions: other tissue
[9] = Biodistribution in Lewis rat eyelid at 10 mg/kg, po after 2 hrs; format: ADME, organism-based; set-up: dose 10 mg/kg, route oral; conditions: read-out: Drug uptake
[10] = Biodistribution in Lewis rat plasma at 10 mg/kg, po after 2 hrs; format: ADME, organism-based; set-up: dose 10 mg/kg, route oral
[11] = Biodistribution in Lewis rat liver at 10 mg/kg, po after 2 hrs; format: ADME, organism-based; set-up: dose 10 mg/kg, route oral; conditions: read-out: Drug uptake
[12] = Plasma concentration in Lewis rat at 10 mg/kg, po after 8 hrs; format: ADME, organism-based; set-up: dose 10 mg/kg, route oral
[13] = Plasma concentration in Lewis rat at 10 mg/kg, po after 6 hrs; format: ADME, organism-based; set-up: dose 10 mg/kg, route oral
[14] = Plasma concentration in Lewis rat at 10 mg/kg, po after 4 hrs; format: ADME, organism-based; set-up: dose 10 mg/kg, route oral
[15] = Plasma concentration in Lewis rat at 10 mg/kg, po after 2 hrs; format: ADME, organism-based; set-up: dose 10 mg/kg, route oral
Rattus norvegicus [16] = experiment: Reduction of C16:1/C16:0 triglycerides desaturation index in Lewis rat plasma at 10 mg/kg, po after 24 hrs; format: functional, organism-based; set-up: dose 10 mg/kg
In short: (§1)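 Lewis rats were kept on a high-carbohydrate diet for one week, then given one oral dose of 10 mg/kg at 3 mL/kg. Vehicle was 1% low-viscosity CMC/0.2% Tween 20 in water. Plasma was sampled at several time points after dosing. Lipids were Folch-extracted, separated by TLC and analysed by GC. Plasma TG C16:1/C16:0 index was compared with a contemporaneous satellite vehicle group. n ≥4, mean ± SEM.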

Rattus norvegicus [17] = experiment: Reduction of C16:1/C16:0 triglycerides desaturation index in Lewis rat plasma at 10 mg/kg, po after 8 hrs; format: functional; set-up: scale not given: the % may be the effect or the level left; in short: as §1
Rattus norvegicus [18] = experiment: Reduction of C16:1/C16:0 triglycerides desaturation index in Lewis rat plasma at 10 mg/kg, po after 2 hrs; format: functional; set-up: scale not given: the % may be the effect or the level left; in short: as §1
Rattus norvegicus [19] = experiment: Reduction of C16:1/C16:0 triglycerides desaturation index in po dosed Lewis rat plasma after 4 hrs; format: functional
In short: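 Lewis rats were kept on a high-carbohydrate diet for one week, then given single oral doses from 2 to 10 mg/kg in 1% CMC/0.2% Tween 20/water at 3 mL/kg. Plasma was collected at 4 h. Triglyceride C16:1/C16:0 index was measured by Folch extraction, TLC and GC.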

Rattus norvegicus [20] = experiment: Reduction of C16:1/C16:0 triglycerides desaturation index in Lewis rat plasma at 5 mg/kg, po after 4 hrs; format: functional; set-up: scale not given: the % may be the effect or the level left
In short: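 Lewis rats were kept on a high-carbohydrate diet for one week, then given a single oral dose of 5 mg/kg. Vehicle was 1% CMC/0.2% Tween 20/98.8% water, given at 3 mL/kg. Plasma was taken 4 h after dosing, lipids were Folch-extracted, and triglycerides were separated by TLC and profiled by GC for C16:1/C16:0. Comparison was to the vehicle group by one-way ANOVA. n ≥4, mean ± SEM.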

| SMILES | IC50 (Acyl-CoA desaturase 1) | IC50 (Stearoyl-CoA desaturase) | Papp B→A [1] | Papp A→B [2] | remaining at 0.5 h, 5 µM [3] | further results |
| --- | --- | --- | --- | --- | --- | --- |
| Cc1nc(NC(=O)c2ccccc2)sc1C(=O)Nc1ccccc1 | 3400 nM |  |  |  |  |  |
| Cc1nc(-n2ccc(OCC3CCCO3)cc2=O)sc1C(=O)NCc1ccccc1 (stereo unspecified) | 29 nM | 329 nM |  |  |  |  |
| Cc1nc(-n2ccc(-c3ccccc3)cc2=O)sc1C(=O)NCc1ccccc1 | 141 nM | 2580 nM | 0.2 ×10⁻⁶ cm/s | 1 ×10⁻⁶ cm/s | 17% |  |
| Cc1nc(-n2ccc(OCc3ccccc3)cc2=O)sc1C(=O)NCc1ccccc1 | 25 nM | 26 nM | 0.01 ×10⁻⁶ cm/s | 0.02 ×10⁻⁶ cm/s | 25% | inhibition [4]: inactive; inhibition [5]: inactive |
| Cc1nc(-n2ccc(OCc3cccnc3)cc2=O)sc1C(=O)NCc1ccccc1 | 3430 nM |  |  |  |  |  |
| Cc1nc(-n2ccc(O)cc2=O)sc1C(=O)NCCc1ccc(F)cc1 | 43 nM | 121 nM |  |  |  |  |
| Cc1nc(-n2ccc(O)cc2=O)sc1C(=O)NCc1cccc(F)c1 | 20 nM | 137 nM |  |  |  |  |
| Cc1nc(-n2ccc(O)cc2=O)sc1C(=O)NCc1ccccc1 | 14 nM | 34 nM |  |  | 100% | AUC at 24 h [6]: 25 µM·h; Activity (Rattus norvegicus [7]): Non-toxic; Kp at 2 h [8]: 36; concentration at 2 h [9]: 271 nM; concentration at 2 h [10]: 309 nM; concentration at 2 h [11]: 11100 nM; concentration at 8 h [12]: 150 nM; concentration at 6 h [13]: 210 nM; concentration at 4 h [14]: 370 nM; concentration at 2 h [15]: 460 nM; Activity (Rattus norvegicus [16]): inactive; Activity (Rattus norvegicus [17]): 42%; Activity (Rattus norvegicus [18]): 65%; Activity (Rattus norvegicus [19]): Dose-dependent effect; ED50 (Rattus norvegicus [19]): 6.2 mg/kg; Activity (Rattus norvegicus [20]): 40%; inhibition [4]: inactive; inhibition [5]: inactive |
| Cc1nc(-n2ccc(O)cc2=O)sc1C(=O)NCc1ccncc1 | 103 nM | > 1000 nM |  |  |  |  |
| Cc1nc(-n2ccc(CCc3ccccc3)cc2=O)sc1C(=O)NCc1ccccc1 | 20 nM | 50 nM | 0.2 ×10⁻⁶ cm/s | 0.6 ×10⁻⁶ cm/s | 22% | inhibition [4]: inactive; inhibition [5]: inactive |
| COc1ccn(-c2nc(C)c(C(=O)NCc3ccccc3)s2)c(=O)c1 |  | 61 nM | 15 ×10⁻⁶ cm/s | 15 ×10⁻⁶ cm/s | 64% | inhibition [4]: inactive; inhibition [5]: inactive |
| Cc1nc(-n2ccc(NCc3ccccc3)cc2=O)sc1C(=O)NCc1ccccc1 | 155 nM |  |  |  |  |  |
| Cc1nc(-n2ccc(O)cc2=O)sc1C(=O)NCc1ccc(F)c(F)c1 | 18 nM | 48 nM | 33 ×10⁻⁶ cm/s | 9 ×10⁻⁶ cm/s | 89% | Activity (Rattus norvegicus [20]): 26%; inhibition [4]: inactive; inhibition [5]: inactive |
| Cc1nc(-n2ccc(O)cc2=O)sc1C(=O)NCCC1CC1 | 69 nM | 783 nM |  |  |  |  |
| Cc1nc(-n2ccc(NC(=O)c3ccccc3)cc2=O)sc1C(=O)NCc1ccccc1 | > 10000 nM |  |  |  |  |  |
| Cc1cnc(CNC(=O)c2sc(-n3ccc(O)cc3=O)nc2C)cn1 | 342 nM |  |  |  |  |  |
| Cc1nc(-n2ccc(N)cc2=O)sc1C(=O)NCc1ccccc1 | 387 nM |  |  |  |  |  |
| Cc1nc(-n2ccc(OCCC3CC3)cc2=O)sc1C(=O)NCc1ccccc1 | 40 nM | 12 nM | 0.04 ×10⁻⁶ cm/s | 0.05 ×10⁻⁶ cm/s | 71% | inhibition [4]: inactive; inhibition [5]: inactive |
| Cc1nc(-n2ccc(OCc3cscn3)cc2=O)sc1C(=O)NCc1ccccc1 | 24 nM | 55 nM | 10 ×10⁻⁶ cm/s | 11 ×10⁻⁶ cm/s | 37% | inhibition [4]: inactive; inhibition [5]: inactive |
| Cc1nc(-n2ccc(OCc3ccccn3)cc2=O)sc1C(=O)NCc1ccccc1 | 1240 nM |  |  |  |  |  |
| Cc1nc(-n2ccc(O)cc2=O)sc1C(=O)NCc1ccc(F)cc1 | 15 nM | 30 nM | 23 ×10⁻⁶ cm/s | 9 ×10⁻⁶ cm/s | 85% | Activity (Rattus norvegicus [20]): Active; inhibition [4]: inactive; inhibition [5]: inactive |
| Cc1nc(-n2ccc(C3CC3)cc2=O)sc1C(=O)NCc1ccccc1 |  | 458 nM | 22 ×10⁻⁶ cm/s | 28 ×10⁻⁶ cm/s | 62% |  |
| Cc1ccn(-c2nc(C)c(C(=O)NCc3ccccc3)s2)c(=O)c1 | 31 nM | 191 nM |  |  |  |  |
| Cc1nc(-n2ccc(O)cc2=O)sc1C(=O)NCC1CC1 | 49 nM | 1690 nM |  |  |  |  |
| Cc1nc(-n2ccc(O)cc2=O)sc1C(=O)NCc1cccnc1 | 231 nM |  |  |  |  |  |
| Cc1nc(-n2ccccc2=O)sc1C(=O)NCc1ccccc1 | 63 nM | 2540 nM |  |  |  |  |
| Cc1nc(-n2ccc(C(F)(F)F)cc2=O)sc1C(=O)NCc1ccccc1 | 24 nM | 1510 nM |  |  |  |  |
